Bioassay records as filed in PubChem.
Apaf-1 act – activators of human Apaf-1 apoptosome. 0.31% of 330,000 active. O14727. activity change, negative = activation, % at 20 µM. Apaf-1 apoptosome caspase-3 activation, DEVD-Rh110 fluorescence; stronger effect = lower value. AID 489031;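 active means activity change at or below -40% at 20 µM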
Target sequence (O14727 whole entry, looked up): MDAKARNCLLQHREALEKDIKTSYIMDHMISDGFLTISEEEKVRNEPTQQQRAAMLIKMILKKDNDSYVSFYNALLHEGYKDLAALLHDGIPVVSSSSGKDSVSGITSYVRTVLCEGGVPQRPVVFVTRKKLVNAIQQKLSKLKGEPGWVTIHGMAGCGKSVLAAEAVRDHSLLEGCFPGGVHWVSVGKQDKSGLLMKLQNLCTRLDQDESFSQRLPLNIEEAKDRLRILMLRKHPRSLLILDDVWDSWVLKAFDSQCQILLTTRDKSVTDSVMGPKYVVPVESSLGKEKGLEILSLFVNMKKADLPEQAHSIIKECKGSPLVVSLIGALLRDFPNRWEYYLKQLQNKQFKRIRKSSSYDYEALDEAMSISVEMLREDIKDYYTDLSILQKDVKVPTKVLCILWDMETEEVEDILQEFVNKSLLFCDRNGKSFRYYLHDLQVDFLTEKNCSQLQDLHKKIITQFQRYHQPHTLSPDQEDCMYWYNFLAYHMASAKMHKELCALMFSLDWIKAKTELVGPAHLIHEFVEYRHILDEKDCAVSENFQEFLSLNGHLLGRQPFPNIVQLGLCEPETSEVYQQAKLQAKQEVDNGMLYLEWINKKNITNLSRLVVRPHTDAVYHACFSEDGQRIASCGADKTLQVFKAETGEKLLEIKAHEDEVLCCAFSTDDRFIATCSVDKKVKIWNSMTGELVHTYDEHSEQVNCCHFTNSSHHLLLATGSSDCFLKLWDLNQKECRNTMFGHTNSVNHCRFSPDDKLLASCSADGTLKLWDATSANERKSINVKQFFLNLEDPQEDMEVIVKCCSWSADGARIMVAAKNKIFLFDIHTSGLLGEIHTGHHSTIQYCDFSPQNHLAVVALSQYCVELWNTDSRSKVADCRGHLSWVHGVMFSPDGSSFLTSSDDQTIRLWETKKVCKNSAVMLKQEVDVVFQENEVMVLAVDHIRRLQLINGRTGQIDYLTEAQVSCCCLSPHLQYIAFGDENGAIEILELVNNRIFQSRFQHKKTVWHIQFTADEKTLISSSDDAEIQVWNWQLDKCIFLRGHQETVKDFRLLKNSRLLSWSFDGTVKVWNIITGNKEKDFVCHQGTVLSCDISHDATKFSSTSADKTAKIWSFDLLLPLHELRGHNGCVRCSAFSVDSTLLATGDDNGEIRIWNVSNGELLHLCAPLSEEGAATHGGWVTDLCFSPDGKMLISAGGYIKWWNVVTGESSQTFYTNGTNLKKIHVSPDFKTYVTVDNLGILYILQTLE
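system = biochemical Apaf-1 apoptosome reconstitution | buffer or medium = 20 mM HEPES pH 7.5 with CHAPS, BSA | also added = dATP and cytochrome c as apoptosome triggers, (Z-DEVD)2-Rh110 substrate | incubation = 30 min compound preincubation and 50 min reaction, both room temperature | measured by = fluorescence, 540 nm emission, 480 nm excitation | read-out basis = Caspase-3 cleavage activity downstream of Apaf-1 activation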
Rh110 interf act – counter-screen for Apaf-1 activators: fluorescence interference. AID 504616. shares compounds with Apaf-1 act. fluorescence interference (activity change), % at 20 µM, hits read low. Rh110 fluorescence interference, quenched caspase reaction, Ex480/Em540. 980 tested, under 10 active;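 active means mean activity change at or below -40% when tested at 20 µM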
Apaf-1 act conf2 – confirmation of human Apaf-1 activators; shares compounds with Apaf-1 act; reconstituted apoptosome caspase-3 activity, DEVD-Rh110 fluorescence; stronger effect = lower value; activity change, negative = activation, % at 20 µM; 5% of 980 active;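 active means mean activity change at or below -40%, meaning activation of 40% or more, at 20 µM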
Fluor interf act – shows fluorescence interference in the Apaf-1 activator assay format. EC50, µM. shares compounds with Apaf-1 act. 55 tested, under 10 active. AID 588592. fluorescence interference counterscreen; call rule not given here
Each line names hits and unclear results; the compound was inactive in the other large screens (follow-up assays come after a bar, where shown). The list is a sample of the results.

COC(=O)c1ccccc1NC(=O)CN1C(=O)CSC1=O	Apaf-1 act -48 | Rh110 interf act inactive | Apaf-1 act conf2 inactive
O=C(Nc1cccc(C(F)(F)F)c1)c1ccc2nc(-c3ccco3)c(-c3ccco3)nc2c1	none
C#CCOCCOCCOCCNc1nc(N2CCN(C(=O)CCCCCCCCCCNC(=O)Cn3cc(CCCCCN)nn3)CC2)nc(N2CCN(C(=O)CCCCCCCCCCNC(=O)[C@H]([C@@H](C)CC)n3cc(CCCCCN)nn3)CC2)n1	none
CNC[C@H](Cc1cccc2ccccc12)NC[C@H](CCSC)NCC1CCC(C(C)(C)C)CC1 (stereo partly specified)	none
O=C(Nc1cccc(-n2cnnn2)c1)c1ccc(C(F)(F)F)cc1	Apaf-1 act -67 | Rh110 interf act inactive | Apaf-1 act conf2 inactive
COc1ccc(-n2nc(C(=O)NCC(=O)NC3CCCCCC3)c3ccccc3c2=O)c(OC)c1	none
O=C(CCCC(=O)OCC(Cl)=C(Cl)Cl)Nc1ccccc1F	Apaf-1 act -61.3 | Rh110 interf act inactive | Apaf-1 act conf2 inactive
CCN1C(N(C)CCc2c[nH]c3ccccc23)=N[C@@H](c2cccc(C(F)(F)F)c2)C(C(=O)OC)=C1C	none
COc1cc2ccccc2cc1C(=O)Nc1sc2c(c1C(N)=O)CCN(C(C)C)C2	none
CN1CCN(S(=O)(=O)c2ccc(N3CCN(C(c4ccccc4)c4ccccc4)CC3)nc2)CC1	Apaf-1 act -77.6 | Rh110 interf act inactive | Apaf-1 act conf2 inactive
CC1OC(Nc2cccc3ccccc23)C(O)C(O)C1O (stereo unspecified)	none
Cc1nn(-c2ccccc2)c2c1C(c1ccccc1)C(C#N)=C(N)O2 (stereo unspecified)	none
O=C1Cc2cc([N+](=O)[O-])ccc2N1c1c(Cl)cccc1Cl	none
O=C(CSc1ccc(-c2ccc3c(c2)OCO3)nn1)Nc1nccs1	Apaf-1 act -45 | Rh110 interf act inactive | Apaf-1 act conf2 inactive
Cc1oc2c(c1C(=O)N1CCC(C)CC1)C(=O)c1ccccc1C2=O	none
COC(=O)CCC(=O)OC1(C)C(=O)C=C2C=C(C3CC3)N(C3CCCCC3)C=C2C1=O (stereo unspecified)	none
CCOC(=O)c1c(NC(=O)c2cccs2)sc(C)c1CC	none
O=S(=O)(c1ccc(F)cc1)N1CCN(S(=O)(=O)c2ccc3c(c2)OCCO3)CC1	Apaf-1 act -217 | Rh110 interf act inactive | Apaf-1 act conf2 inactive
COc1ccc(-c2nc3nc(C)c(Cc4ccccc4)c(=O)n3[nH]2)cc1	none | Fluor interf act inactive
CC1CCCCN1S(=O)(=O)c1ccc(C(=O)N(CCCN(C)C)c2nc3ccc(Br)cc3s2)cc1 (stereo unspecified)	none
COc1ccc2c3c(cccc13)N(C)N=C2C	none
C#CCOCCOCCOCCNc1nc(N2CCN(C(=O)[C@H]([C@@H](C)CC)n3cc([C@@H](N)Cc4ccc(O)cc4)nn3)CC2)nc(N2CCN(C(=O)[C@H](Cc3cc4ccccc4[nH]3)n3cc([C@@H](N)C(C)CC)nn3)CC2)n1 (stereo partly specified)	none
Cc1cc(C)c(C(N)=O)c(Nc2cccc3ccccc23)n1	none
CS(=O)(=O)N(CC(=O)Nc1c(F)cccc1F)Cc1ccccc1	Apaf-1 act -58.8 | Rh110 interf act inactive | Apaf-1 act conf2 inactive
C[C@]12CC[C@@H]3c4ccc(OS(=O)(=O)O)cc4CC[C@H]3[C@@H]1CCC2=O	none
Nc1ccnc(C(F)(F)F)c1C(=O)c1ccccc1	Apaf-1 act -43.3 | Rh110 interf act inactive | Apaf-1 act conf2 inactive
CCN(C(=O)Cn1c(=O)n2nc(CCn3nc(C)cc3C)nc2c2ccccc21)c1cccc(C)c1	Apaf-1 act -291 | Rh110 interf act inactive | Apaf-1 act conf2 inactive
O=C(CNC(=O)c1ccc(Br)cc1)c1ccc(Br)cc1	Apaf-1 act -463 | Rh110 interf act inactive | Apaf-1 act conf2 inactive
O=C(CCc1ccccc1)NNc1cc(N2CCCCC2)nc(N2CCCCC2)n1	none
CCn1c2ccccc2c2c3ncc4cccn4c3ccc21	none
CCCNS(=O)(=O)c1ccc(CCC(=O)N2CCCCC2)cc1	Apaf-1 act -511 | Rh110 interf act inactive | Apaf-1 act conf2 inactive
CC1=NN(c2ccccc2)C(=O)/C1=C/c1ccc(Cl)cc1	none
COc1ccc(C2/C(=C(/O)c3ccc4c(c3)CC(C)O4)C(=O)C(=O)N2CCCn2ccnc2)cc1 (stereo unspecified)	none
Nc1ccc2nn(-c3cccc4ccccc34)nc2c1	none
CCCCCCC(=O)Nc1nc(C)c(-c2csc(Nc3cc(OC)ccc3OC)n2)s1	none
COc1ccccc1CNC(=O)CN1C(=O)NC(c2ccccc2)(c2ccc(C)c(C)c2)C1=O (stereo unspecified)	none
CCCN(CC(=O)Nc1ccccc1C)C(=O)COc1ccc2c(c1)CCC2	none
Cc1ccc(-c2nc3n(n2)Cc2ccccc2-3)cc1	Apaf-1 act -197 | Rh110 interf act inactive | Apaf-1 act conf2 inactive
COc1ccc(S(=O)(=O)/N=C2\C=C(Nc3ccc(O)cc3)C(=O)c3ccccc32)cc1	none
Cc1cccc(C(=O)NC2C(=O)NNC2c2ccc(Cl)cc2)c1 (stereo unspecified)	none
Cc1[nH]n(-c2ccccc2)c(=O)c1C(C[N+](=O)[O-])c1ccc(Br)cc1 (stereo unspecified)	none
O=C(OCC(=O)N1CCC(c2ccccc2)=N1)c1ccc([N+](=O)[O-])s1	none
Cc1cccc(NC(=O)CC2Nc3cccc4cccc(c34)NC2=O)c1 (stereo unspecified)	none
Cc1nc2sccn2c(=O)c1CCN1CCC(=C(c2ccccc2)c2ccc(F)cc2)CC1	none
O=C(/C=C/c1ccc(O)cc1)c1ccc(NC2=C(N3CCCCC3)C(=O)c3ccccc3C2=O)cc1	none
COC(=O)CCC(=O)N1CN2CN(C(=O)CCC(=O)OC)CC([N+](=O)[O-])(C2)C1	Apaf-1 act -152 | Rh110 interf act inactive | Apaf-1 act conf2 inactive
CCN1/C(=C/c2ccc3cc(C)ccc3[n+]2CC)Sc2cc(C)c(C)cc21	none
c1coc(-c2nc(-c3ccco3)c(-c3ccco3)nc2-c2ccco2)c1	none
CCOc1cc(C2C(C(C)=O)=C(O)C(=O)N2CCc2c[nH]c3ccccc23)ccc1O (stereo unspecified)	none
COc1ccc(-c2nn(-c3ccccc3)cc2/C=C(\C#N)C(N)=O)cc1[N+](=O)[O-]	Apaf-1 act -53 | Rh110 interf act inactive | Apaf-1 act conf2 inactive
O=C1Cc2ccccc2C(=O)N1CCc1ccccc1	none
CCN1C(=NCCc2ccc(Br)cc2)N[C@@H](c2ccccc2)[C@H](C(=O)OC)[C@H]1C	none
Cc1ccc(SCC(=O)OCC(=O)NCCNC(=O)COC(=O)CSc2ccc(C)c(C)c2)cc1C	none
C#CCOCCOCCOCCNc1nc(N2CCN(C(=O)CCCCCCCCCCNC(=O)[C@H](CCCCN)n3cc(CCO)nn3)CC2)nc(N2CCN(C(=O)CCCCCCCCCCNC(=O)[C@H](CCCN=C(N)N)n3cc(C[C@@H](C)CC)nn3)CC2)n1	none
Cc1c(Cl)cnc(NC(=O)COC(=O)c2ccc([N+](=O)[O-])s2)c1Cl	none
Cc1c(C(=O)OCC(=O)Nc2c(C)n(C)n(-c3ccccc3)c2=O)cccc1[N+](=O)[O-]	Apaf-1 act -93 | Rh110 interf act inactive | Apaf-1 act conf2 inactive
CCCCn1c(N)c(N(CC)C(=O)CN2C(=O)NC(C)(c3ccccc3)C2=O)c(=O)[nH]c1=O (stereo unspecified)	Apaf-1 act -441 | Rh110 interf act inactive | Apaf-1 act conf2 inactive
CCCCCc1cc(=O)oc2c(C(CCN3CCCC3)c3cc(OC)c(OC)c(OC)c3)c(OC)cc(OC)c12 (stereo unspecified)	none
C/C(=N\NC(=O)c1ccccc1)c1ccc(NC(=O)c2cccs2)cc1	Apaf-1 act -143 | Rh110 interf act inactive | Apaf-1 act conf2 inactive
Cc1cccc(N2CCN(C(=O)c3cc4cc(F)ccc4[nH]3)CC2)c1C	none
C#CCOCCOCCOCCNc1nc(N2CCN(C(=O)CCCCCCCCCCNC(=O)Cn3cc(CCCCCN)nn3)CC2)nc(N2CCN(C(=O)CCCCCCCCCCNC(=O)[C@@H]([C@H](C)O)n3cc(C)nn3)CC2)n1	none
